Converted amounts (≈) assume the structure as drawn.

From ChEMBL document CHEMBL1140048, “NO-donors. Part 17: Synthesis and antimicrobial activity of novel ketoconazole-NO-donor hybrid compounds” (Bioorg Med Chem, 2008) come the findings set out here.

Series [1] is described as follows: Chemical stability of compound assessed as half life of nitric oxide release at pH 7.4. The series is classed as physicochemical. The following applies: buffer.
Series [2] concerns Aspergillus terreus. As to the kind of experiment: Antifungal activity against Aspergillus terreus after 24 hrs by broth microdilution method. The series is classed as functional. The method in brief:
(§1)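 Broth microdilution per NCCLS in RPMI 1640 (L-glutamine, MOPS, no bicarbonate). An 8 mM stock in DMSO/methanol 1:10 is serially diluted twofold; NONOate salts go through 0.1 M NaOH, with only the last step in medium. Inoculum is 6×10^3 CFU/mL final. A. fumigatus and A. terreus are incubated 24 h at 37 °C; others at 30 °C. MIC is the lowest dilution without visible growth, read nephelometrically.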

Series [3] has as its system Nakaseomyces glabratus. As to the kind of experiment: Ratio of MIC for drug to ketoconazole against Candida glabrata. Format: functional. The method in brief: (§2)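 FIC is calculated as the MIC of the test compound divided by the MIC of ketoconazole. Both MICs come from 24 h NCCLS broth microdilution in RPMI 1640/MOPS, starting from an 8 mM stock in twofold dilutions, at 6×10^3 CFU/mL. Incubation is at 37 °C for A. fumigatus and A. terreus and at 30 °C for the other strains.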

The subject of series [4] is Candida albicans. As to the kind of experiment: Antifungal activity against Candida albicans after 24 hrs by broth microdilution method. Format: functional. The procedure, abridged: as §1
Series [5] has as its system Aspergillus niger. Briefly: Antifungal activity against Aspergillus niger after 24 hrs by broth microdilution method. Format: functional. The method in brief:
as §1

Series [6] relates to Penicillium chrysogenum. Briefly: Antifungal activity against Penicillium notatum after 24 hrs by broth microdilution method. The series is classed as functional. The method in brief:
as §1

The test system of series [7] is Penicillium chrysogenum. Briefly: Ratio of MIC for drug to ketoconazole against Penicillium notatum. The series is classed as functional. The method in brief: as §2
Series [8] deals with Fusarium oxysporum. As to the kind of experiment: Ratio of MIC for drug to ketoconazole against Fusarium oxysporum. Format: functional.
Series [9] concerns Aspergillus fumigatus. Briefly: Antifungal activity against Aspergillus fumigatus after 24 hrs by broth microdilution method. The series is classed as functional. The method in brief:
as §1

Series [10] concerns Sporobolomyces salmonicolor. As to the kind of experiment: Ratio of MIC for drug to ketoconazole against Sporobolomyces salmonicolor. Format: functional. The method in brief:
as §2

For series [11], the system named is Sporobolomyces salmonicolor. Briefly: Antifungal activity against Sporobolomyces salmonicolor after 24 hrs by broth microdilution method. Format: functional. The method in brief: as §1
The subject of series [12] is Aspergillus terreus. Briefly: Ratio of MIC for drug to ketoconazole against Aspergillus terreus. The series is classed as functional. The procedure, abridged:
as §2

For series [13], the system named is Candida albicans. Briefly: Ratio of MIC for drug to ketoconazole against Candida albicans. The series is classed as functional. The method in brief:
as §2

Series [14] has as its system Aspergillus niger. As to the kind of experiment: Ratio of MIC for drug to ketoconazole against Aspergillus niger. Format: functional. The procedure, abridged: as §2
The test system of series [15] is Nakaseomyces glabratus. Briefly: Antifungal activity against Candida glabrata after 24 hrs by broth microdilution method. Format: functional. The procedure, abridged: as §1
Series [16] has as its system Aspergillus fumigatus. Briefly: Ratio of MIC for drug to ketoconazole against Aspergillus fumigatus. The series is classed as functional. The procedure, abridged: as §2
In series [17] the test system is Fusarium oxysporum. Briefly: Antifungal activity against Fusarium oxysporum after 24 hrs by agar diffusion method.
For another series, the system named is Candida. Briefly: Antifungal activity against Candida sp. by microdilution assay. The series is classed as functional. The procedure, abridged: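 Broth microdilution per NCCLS guidelines in RPMI 1640 (L-glutamine, MOPS, no bicarbonate). An 8 mM stock in DMSO/methanol (1:10) was serially diluted twofold in medium; NONOate sodium salts were diluted in 0.1 M NaOH, with only the final step in medium, used at once. Final inoculum 6×10^3 CFU/mL, 30 °C, 24 h. MIC read nephelometrically as the lowest dilution with no visible growth.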

Turning to `[Na+].[O-]/N=[N+](\[O-])N1CCN(c2ccc(OC[C@H]3CO[C@](Cn4ccnc4)(c4ccc(Cl)cc4Cl)O3)cc2)CC1`, in series [1], the t1/2 came to 4.5 min. Further, the MIC against Aspergillus terreus [2] was determined as 100 µM; in the series on Candida albicans [4], 100 µM; in the series with Aspergillus niger [5], 100 µM; in the series with Penicillium chrysogenum [6], 20 µM; in the series on Aspergillus fumigatus [9], 200 µM; in series [11] it was 1.25 µM. Besides, the minimal inhibitory concentration (MIC) against Nakaseomyces glabratus [15] stood at 12.5 µM; against Fusarium oxysporum [17], 200 µM. The Ratio is reported as 1 in the series with Nakaseomyces glabratus [3]; 2.5 in the series with Penicillium chrysogenum [7]; 0.4 in the series on Fusarium oxysporum [8]; 0.8 in [10]; 3.2 in the series on Aspergillus terreus [12]; 4 in the series with Candida albicans [13]. Moreover, the figures for the Ratio with Aspergillus niger [14] and in the series with Aspergillus fumigatus [16] were 1.6 and 3.2, respectively.
With `NCCN(CCN)/[N+]([O-])=N/O`, 2000 µg/mL (≈ 12.3 mM) was the least that counted as inhibitory against Candida (MIC).
Take `NCCCN(CCCN)N(O)N=O`: in the series with Candida, inhibition of growth (MIC) required 5000 µg/mL (≈ 26.1 mM).
With `O=C(CO/N=[N+](\[O-])N1CCCC1)N1CCN(c2ccc(OC[C@H]3CO[C@](Cn4ccnc4)(c4ccc(Cl)cc4Cl)O3)cc2)CC1`, the MIC in the series on Aspergillus terreus [2] was 62.5 µM (≈ 41.3 µg/mL); against Candida albicans [4], 25 µM (≈ 16.5 µg/mL); against Aspergillus niger [5], 62.5 µM (≈ 41.3 µg/mL); with Penicillium chrysogenum [6] it was 8 µM (≈ 5.28 µg/mL); with Aspergillus fumigatus [9], 125 µM (≈ 82.6 µg/mL); in series [11] it was 2 µM (≈ 1.32 µg/mL). The MIC against Nakaseomyces glabratus [15] came to 12.5 µM (≈ 8.26 µg/mL); in the series on Fusarium oxysporum [17] it was 1000 µM (≈ 661 µg/mL). Moreover, the Ratio was 1 in the series on Nakaseomyces glabratus [3]; 1 in the series on Penicillium chrysogenum [7]; 2 in the series with Fusarium oxysporum [8]; 1.3 in series [10]; 2 in the series on Aspergillus terreus [12]; 1 in the series with Candida albicans [13]. Also, the Ratio in the series on Aspergillus niger [14] was 1; with Aspergillus fumigatus [16], 2.
Turning to `COCO/N=[N+](\[O-])N1CCN(c2ccc(OC[C@H]3CO[C@](Cn4ccnc4)(c4ccc(Cl)cc4Cl)O3)cc2)CC1`, the minimal inhibitory concentration (MIC) came to 8 µM (≈ 4.75 µg/mL) against Aspergillus terreus [2]; 25 µM (≈ 14.8 µg/mL) against Candida albicans [4]; 4 µM (≈ 2.37 µg/mL) against Aspergillus niger [5]; 1.56 µM (≈ 0.926 µg/mL) against Penicillium chrysogenum [6]; 8 µM (≈ 4.75 µg/mL) against Aspergillus fumigatus [9]; 2 µM (≈ 1.19 µg/mL) in series [11]. Further, the results for the minimal inhibitory concentration (MIC) in the series on Nakaseomyces glabratus [15] and against Fusarium oxysporum [17] were 3.13 µM (≈ 1.86 µg/mL) and 250 µM (≈ 148 µg/mL), respectively. The Ratio in the series on Nakaseomyces glabratus [3] is listed as 0.25; in the series on Penicillium chrysogenum [7], 0.2; in the series on Fusarium oxysporum [8], 0.5; in series [10], 1.3; in the series with Aspergillus terreus [12], 0.26; with Candida albicans [13] it was 1. The values for the Ratio in the series on Aspergillus niger [14] and with Aspergillus fumigatus [16] were 0.06 and 0.13, respectively.
